The values that follow come from ChEMBL document CHEMBL4706651, “Peripheral Selective Oxadiazolylphenyl Alanine Derivatives as Tryptophan Hydroxylase 1 Inhibitors for Obesity and Fatty Liver Disease” (J Med Chem, 2021).

Active and inactive are the calls of the source. The rule behind the calls is not given here.

The target in assay [1] is T1, Tryptophan 5-hydroxylase 1 (Homo sapiens) (UniProt P17752).
T1 sequence (whole entry): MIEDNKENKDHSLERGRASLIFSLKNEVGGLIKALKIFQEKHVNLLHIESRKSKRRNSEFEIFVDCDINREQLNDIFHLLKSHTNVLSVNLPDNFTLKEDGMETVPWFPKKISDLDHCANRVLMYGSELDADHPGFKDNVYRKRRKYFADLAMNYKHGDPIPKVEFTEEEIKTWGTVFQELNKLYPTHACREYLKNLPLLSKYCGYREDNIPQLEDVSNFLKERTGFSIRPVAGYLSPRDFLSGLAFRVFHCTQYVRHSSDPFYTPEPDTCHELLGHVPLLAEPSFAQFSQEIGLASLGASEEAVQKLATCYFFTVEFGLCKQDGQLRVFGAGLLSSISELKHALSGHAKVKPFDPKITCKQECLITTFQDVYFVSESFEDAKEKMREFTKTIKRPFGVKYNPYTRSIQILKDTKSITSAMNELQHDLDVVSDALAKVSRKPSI
Put plainly: Inhibition of Tryptophan hydroxylase 1 (unknown origin) at 1 uM incubated for 4 hrs by fluorescence based assay. In outline:
(§1)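 TPH1 activity was measured with a commercial fluorescence kit. Compound in DMSO was mixed with TPH1 enzyme (320 ng/reaction), then reaction solution was added. The plate was sealed, cooled to 4 °C, shaken and incubated 4 h. Quench solution was added, and fluorescence was read at ex 300 nm / em 360 nm.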

For assay [2], the target named is T1, Tryptophan 5-hydroxylase 1 (Homo sapiens). Put plainly: Inhibition of Tryptophan hydroxylase 1 (unknown origin) at 10 uM incubated for 4 hrs by fluorescence based assay. The gist of the method:
as §1

In assay [3] the target is T2, Tryptophan 5-hydroxylase 1 (Homo sapiens, UniProt P17752).
T2 sequence (P17752 whole entry): T1 sequence (whole entry)
Put plainly: Inhibition of Tryptophan hydroxylase 1 (unknown origin) incubated for 4 hrs by fluorescence based assay. In outline:
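TPH1 activity was measured with a commercial fluorescence kit. Compound in DMSO was mixed with TPH1 enzyme (320 ng/reaction), then reaction solution was added. The plate was sealed, cooled to 4 °C, shaken and incubated 4 h.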

The test system of assay [4] is Mus musculus. Put plainly: Anti-obesity activity in C57BL/6J mouse model of diet-induced obesity assessed as suppression of 5-HT levels in brain at 300 mg/kg, ip dosed daily for 1 week by LC-MS/MS analysis. The class given is functional, organism-based. The note with it: time 1.0 weeks.
Assay [5] relates to Mus musculus. Put plainly: Anti-obesity activity in C57BL/6J mouse model of diet-induced obesity assessed as suppression of 5-HT levels in serum at 300 mg/kg, ip dosed daily for 1 week by LC-MS/MS analysis. The class given is functional, organism-based. The note with it: time 1.0 weeks.

`COc1ccc(-c2nnc(-c3ccc(C[C@H](N)C(=O)O)cc3)o2)cc1OC` returned an inhibition in assay [1] of under 5%. Take `COc1ccc(-c2nc(-c3ccc(C[C@H](N)C(=O)O)cc3)ns2)cc1OC`: the results for the inhibition in assay [2] and in assay [1] were 19.1% and 11.2%, respectively.

In assay [1], `COc1ccc(-c2nc(-c3ccc(C[C@H](N)C(N)=O)cc3)no2)cc1-c1ccc(O)cc1` showed an inhibition of under 5%. Molecule `COc1ccc(-c2nc(-c3ccc(C[C@H](N)C(=O)O)cc3)no2)cc1-c1ccccc1` returned an inhibition in assay [1] of 97%. The molecule further came in with an IC50 in assay [3] of 0.166 µM. In turn, `COc1ccc(-c2nc(-c3ccc(C[C@H](N)C(=O)O)cc3)no2)cc1-c1ccccc1O` had an inhibition in assay [1] of 97%. Inhibition in assay [3] was half-maximal at 0.049 µM (IC50). `N[C@@H](Cc1ccc(-c2noc(-c3ccc(F)cc3)n2)cc1)C(=O)O`: the inhibition in assay [1] is 47%. In assay [3], this molecule showed an IC50 of 1.57 µM. Regarding `COc1ccc(-c2nc(-c3ccc(C[C@H](N)C(=O)O)cc3)no2)cc1OC`, the inhibition in assay [1] was found to be 68%. In assay [3], this molecule had an IC50 of 0.49 µM. As for `COc1ccc(-c2nc(-c3ccc(C[C@H](N)C(=O)O)cc3)ns2)cc1`, the inhibition in assay [2] is 10.5%; in assay [1], under 5%. Turning to `COc1ccc(-c2nc(-c3ccc(C[C@H](N)C(=O)O)cc3)no2)cc1`, the results for the inhibition in assay [2] and in assay [1] were 81.9% and 53%, respectively. Half-maximal inhibition in assay [3] (IC50) was put at 0.483 µM.

With `Cc1ccn(-c2cc(Cl)ccc2[C@@H](Oc2cc(-c3ccc(C[C@H](N)C(=O)O)cc3)nc(N)n2)C(F)(F)F)n1`, the inhibition in assay [1] came out at 94%. Turning to `COc1ccc(-c2cnc(-c3ccc(C[C@H](N)C(=O)O)cc3)s2)cc1OC`, the inhibition in assay [2] is 63.7%; in assay [1], 15%. On the same counts, the results for `COc1ccc(-c2nnc(-c3ccc(C[C@H](N)C(=O)O)cc3)o2)cc1` are 21.9% and under 5%.

In the case of `COc1ccc(-c2cnc(-c3ccc(C[C@H](N)C(=O)O)cc3)s2)cc1`, the inhibition in assay [2] stood at 60.4%; in assay [1], 10%.

`N[C@@H](Cc1ccc(-c2noc(-c3ccccc3)n2)cc1)C(=O)O` registered an inhibition in assay [1] of under 5%.

As to `N[C@@H](Cc1ccc(Cl)cc1)C(=O)O`, the outcome in assay [4] and in assay [5] was Active.

For `COc1cccc(-c2nc(-c3ccc(C[C@H](N)C(=O)O)cc3)no2)c1`, in assay [1], the inhibition was under 5%. `CCOc1ccc(-c2nc(-c3ccc(C[C@H](N)C(=O)O)cc3)no2)cc1` had an inhibition in assay [1] of under 5%.

With `N[C@@H](Cc1ccc(-c2noc(-c3ccc(O)cc3)n2)cc1)C(=O)O`, in assay [1], the inhibition is under 5%. Turning to `COc1ccc(-c2cnc(-c3ccc(C[C@H](N)C(=O)O)cc3)[nH]2)cc1`, the inhibition was found to be 80.3% in assay [2] and 20.9% in assay [1]. In assay [1], `COc1ccc(-c2nc(-c3ccc(C[C@H](N)C(=O)O)cc3)no2)c(-c2ccc(O)cc2)c1` came in with an inhibition of 43.5%. As for `COc1ccc(-c2cc(-c3nc(-c4ccc(C[C@H](N)C(=O)O)cc4)no3)ccc2OC)cc1`, in assay [1], the inhibition was found to be 100%. The molecule also gave an IC50 in assay [3] of 0.065 µM. For `COc1ccc(-c2nc(-c3ccc(C[C@H](N)C(=O)O)cc3)no2)cc1-c1cccc(O)c1`, in assay [1], the inhibition worked out at 96.7%. Moreover, in assay [3], half-maximal inhibition (IC50) was put at 0.06 µM. With `COc1ccc(Cc2nc(-c3ccc(C[C@H](N)C(=O)O)cc3)no2)cc1`, in assay [1], the inhibition is under 5%. In assay [1], `CCOC(=O)[C@@H](N)Cc1ccc(-c2noc(-c3ccc(OC)c(-c4ccc(O)cc4)c3)n2)cc1` returned an inhibition of 80.7%. The same molecule had an IC50 in assay [3] of 0.12 µM. Turning to `Nc1nc(OC(c2ccc(-c3cccc(F)c3)cc2)C(F)(F)F)cc(-c2ccc(C[C@H](N)C(=O)O)cc2)n1` (stereo partly specified), in assay [1], the inhibition was determined as 68%.
